# CHO parental Ca: ATP-evoked calcium signal inhibitors, parental CHO, primary screen, counter-screen for OX1R antagonist project, cell-based, fluorescence, Fluo-8 calcium dye | AID 463079, 2010 | hit rate 0.63% among 330,000 | inhibition, % at 5.6 µM | parental CHO-K1, ATP-induced calcium, Fluo-8 fluorescence;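 active = inhibition above that plate's mean sample inhibition plus 3 SD, cut at about 26% in these data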;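 also: 0% = ATP-challenged DMSO wells and 100% = DMSO wells without ATP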
#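 Test system: untransfected parental CHO cell line. Compound: one dose, 5.6 µM nominal. Detection: intracellular calcium via Fluo-8 no-wash fluorescent dye. Measure: % inhibition. Benchmarks: ATP-challenged DMSO wells low, unchallenged DMSO wells high.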
# GPR7 antagonist: GPR7 receptor antagonists, primary screen, cell-based, fluorescence, single concentration; Neuropeptides B/W receptor type 1 (Homo sapiens), P48145; GPR7-expressing cells, fluorescence antagonist assay; inhibition, % at 4.4 µM; hit rate 1.1% among 290,000; AID 1861, 2009; in the data active = inhibition above about 16%, passing the limit was not always enough;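 also: cells stimulated with the agonist NPW; 0% = agonist with vehicle and 100% = vehicle without agonist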
# Target sequence (P48145 whole entry, looked up): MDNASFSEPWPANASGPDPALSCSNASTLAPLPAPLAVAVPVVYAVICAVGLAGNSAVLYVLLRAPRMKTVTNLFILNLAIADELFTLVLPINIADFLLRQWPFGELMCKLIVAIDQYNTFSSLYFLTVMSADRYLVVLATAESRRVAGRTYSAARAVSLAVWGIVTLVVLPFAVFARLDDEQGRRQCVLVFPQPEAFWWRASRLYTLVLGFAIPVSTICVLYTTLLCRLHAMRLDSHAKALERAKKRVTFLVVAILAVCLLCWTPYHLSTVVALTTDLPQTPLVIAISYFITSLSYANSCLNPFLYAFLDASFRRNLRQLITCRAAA
# TAAR1 ag: human TAAR1 agonists, primary screen, Fluo-8 calcium fluorescence, CHO RD-HGA16 cells; Trace amine-associated receptor 1 (Homo sapiens), Q96RJ0; vehicle wells 0%, saturating PEA agonist 100%; activation, % at 3 µM; hit rate 0.99% among 360,000; AID 624467, 2012;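 active = activation above the mean activation of all test compounds in the run plus 3 SD, cut at about 38% in these data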
# Target sequence (Q96RJ0 whole entry, looked up): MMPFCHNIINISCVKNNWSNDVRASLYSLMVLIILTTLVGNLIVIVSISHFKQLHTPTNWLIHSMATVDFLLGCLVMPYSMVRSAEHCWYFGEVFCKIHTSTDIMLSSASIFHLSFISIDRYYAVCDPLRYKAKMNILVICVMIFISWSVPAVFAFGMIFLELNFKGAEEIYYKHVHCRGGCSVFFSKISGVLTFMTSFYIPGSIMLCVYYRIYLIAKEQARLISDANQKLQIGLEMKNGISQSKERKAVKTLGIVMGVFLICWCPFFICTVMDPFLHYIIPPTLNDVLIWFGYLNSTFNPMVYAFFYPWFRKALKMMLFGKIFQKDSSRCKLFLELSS
#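 System: CHO-derived RD-HGA16 cells with stable Gα16 and human TAAR1 / Times: 17-24 h plating, Fluo-8 75 min 37 °C, 30 min RT / Technique: calcium-sensitive Fluo-8 signal, excitation 470-495, emission 515-575 nm / Measure: % activation relative to PEA EC100 response / Benchmarks: DMSO and PEA EC100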
# OX1R antag-1: antagonists of human orexin 1 receptor (OX1R) | hit rate 1.8% among 330,000 | inhibition, % at 6.6 µM | Orexin/Hypocretin receptor type 1 (Homo sapiens), O43613 | OX1R-expressing cells, FRET antagonist read-out | AID 485270, 2010; in the data active = inhibition mostly above about 38%, no sharp cut-off; inactive = mostly below about 40%;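 also: 0% = agonist challenge alone and 100% = reference antagonist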
# TAAR1 antag: human TAAR1 antagonists, primary screen, Fluo-8 calcium fluorescence, CHO RD-HGA16 cells | inhibition, % at 3 µM | antagonist | hit rate 1.5% among 360,000 | AID 624466, 2012;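 active = inhibition above a per-plate cutoff, the mean inhibition of test compounds on that plate plus 3 SD, cut at about 49% in these data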;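 also: 0% = DMSO plus EC80 beta-PEA response and 100% = DMSO alone without agonist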
#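 Test system – hTAAR1-expressing CHO RD-HGA16 cells, Gα16-coupled · Also added – β-PEA at EC80 concentration, post-compound challenge · Compound – 3 µM, single point · Incubation – dye loading 75 min at 37 °C, then 30 min room temperature · Measured by – Fluo-8 intracellular calcium dye fluorescence, real-time kinetic reads · Benchmarks – vehicle and agonist controls · Replicates – singlicate, one well per test compound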
# OX1R antag-2: OX1R (HCRTR1) antagonists, primary screen, fluorescence, CHO/OX1R cells, Fluo-8 calcium, orexin A. Fluo-8 calcium fluorescence. inhibition, % at 5 µM. hit rate 0.43% among 330,000. AID 434989, 2010. Orexin/Hypocretin receptor type 1 (Homo sapiens), O43613;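 active = inhibition above its plate's threshold, mean inhibition of all tested compounds on the plate plus 3 SD, cut at about 37% in these data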;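 also: 0% = orexin A challenge wells and 100% = SB-334867-A antagonist wells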
# Starred values were filed as active, the others as inactive; / = not tested or not shown. Compounds with a hit are over-represented: about 4.6% of the library has one in this group of screens.
SMILES,CHO parental Ca,GPR7 antagonist,TAAR1 ag,OX1R antag-1,TAAR1 antag,OX1R antag-2
CN(CC(=O)N1CCCCC1)S(=O)(=O)c1cccc2nsnc12,-7.5,3.2,0.6,54.5*,-11.9,-9.2
N#CC(C#N)=C1c2cc(S(=O)(=O)NCCO)ccc2-c2ccc(S(=O)(=O)NCCO)cc21,-0.2,-1.0,0.5,68.8*,-25.6,-9.2
COc1ccc(OC)c(C(c2nnnn2C2CCCC2)N2CCN(c3ccccc3F)CC2)c1 (configuration not stated),-19.3,27.8*,10.5,10.5,-8.5,-27.6
c1ccc(CNc2nc(NCc3ccccc3)c3sccc3n2)cc1,/,/,73.5*,/,104.3*,/
COc1cccc(-c2nc(NCC3CCCO3)c3ccccc3n2)c1O (configuration not stated),-13.3,-2.5,12.6,24.5,44.8,-25.9
CN1C(=O)/C(=C/c2cccc(Cl)c2)Sc2ccc(C(=O)NCc3cccnc3)cc21,-2.6,-1.2,10.4,42.0,51.0*,-13.6
Cc1ccccc1Oc1ncnc2sccc12,-9.2,-1.8,1.3,10.6,-6.8,7.4
COc1ccc(CNc2nn[nH]n2)cc1OC,-11.8,-3.6,9.2,15.6,3.8,-6.7
O=C(CN(c1cccc([N+](=O)[O-])c1)S(=O)(=O)c1ccccc1)NCc1ccccc1,-19.6,1.9,11.1,34.7,11.7,-16.9
CC(C)NC(=O)c1n[nH]c(=O)c2ccccc12,-2.0,-13.9,7.2,16.6,9.3,-10.1
O=C(N=Nc1c(O)[nH]c2ccccc12)c1ccc(CN2CCOCC2)cc1,-2.7,-11.4,2.1,63.4*,4.8,3.0
Cc1c(C(=O)N2CCOCC2)sc2nc(-c3ccccc3)cn12,-2.9,-6.9,9.9,15.9,-3.0,-13.2
Cc1cc(C)cc(NC(=O)Nc2ccc(-n3ccc(C(F)(F)F)n3)cc2)c1,40.2*,9.4,4.1,53.6*,31.6,54.2*
Cc1ccc(S(=O)(=O)N2[C@@H](c3ccccc3F)C(C(=O)O)=CC[C@H]2c2ccc3c(c2)OCO3)cc1,-7.2,/,11.8,47.2*,8.5,-4.1
CCOc1ccccc1NC(=O)C1CCCN(S(=O)(=O)c2cccc3nsnc23)C1 (configuration not stated),-20.9,9.0,12.7,55.3,18.6,-6.9
O=C(CN(Cc1ccco1)Cc1ccco1)Nc1cc(S(=O)(=O)N2CCCCC2)ccc1Cl,47.6*,/,6.7,9.6,36.1,73.7*
Cc1ccc(S(=O)(=O)NCc2ccc3c(c2)OCO3)cc1,/,/,-0.1,/,-17.8,/
CCCCOc1ccc(CC(=O)NCC(=O)O)cc1,9.3,-10.7,3.8,1.1,-14.5,4.5
Cc1cc(C(=O)N2CCCC(C)(C(=O)NS(=O)(=O)C3CC3)C2)nn1C(C)(C)C (configuration not stated),/,/,1.4,/,-17.8,/
COc1ccc(Cl)cc1NC(=O)CN(C)C(=O)c1ccc2c(c1)OCCO2,-6.4,/,1.4,14.5,-40.1,-19.2
Cc1nn(-c2ccccc2)c(C)c1NC(=O)COC(=O)[C@@H](NC(=O)c1ccccc1)C(C)C,-20.3,/,0.6,16.4,0.2,-23.3
C[C@H]1COC(=O)[C@H](Cc2ccc(F)cc2)C/C=C\C[C@H](CC(=O)N(CCO)Cc2ccccc2)C(=O)N1,-16.6,/,9.6,5.4,8.1,-36.0
COC(=O)c1ccc(CSc2nc3ccccc3c(=O)n2Cc2ccco2)o1,37.2*,-3.6,6.5,14.5,59.8*,50.1*
COc1ccc(Nc2ccc(C(=O)O)cc2[N+](=O)[O-])cc1,0.6,-6.4,3.4,54.8*,12.4,-22.6
CC(=O)c1cccc(NC(=O)CN(C)S(=O)(=O)c2cccc3nsnc23)c1,-19.7,1.5,5.3,44.2*,-12.3,-67.2
SMILES,CHO parental Ca,GPR7 antagonist,TAAR1 ag,OX1R antag-1,TAAR1 antag,OX1R antag-2
CC(C(=O)Nc1cc(C(F)(F)F)ccc1N1CCOCC1)N1C(=O)C2CC=CCC2C1=O (configuration not stated),-6.2,0.1,4.5,14.0,-2.5,-9.0
COc1ccc(NC(=O)CSc2nc3sc(C)cc3c(=O)n2C)cc1,0.2,-6.2,-0.6,12.4,-15.5,-18.0
O=C(CCCCCn1c(=O)[nH]c2ccccc2c1=O)N1CCN(Cc2ccc3c(c2)OCO3)CC1,-28.4,-12.3,9.2,23.8,26.5,-45.4
CC(=Nc1ccc(O)cc1)c1sc2ccccc2c1O,5.4,-19.2,16.1,26.5,18.8,2.6
CCCCCCNC(=O)Cc1ccc(Br)cc1,8.8,-2.0,4.8,20.0,-6.5,-21.5
Cc1cccc(NC(=O)c2ccc(N3C(=O)C4C5C=CC(C6CC56)C4C3=O)cc2)c1 (configuration not stated),45.5*,13.6,11.9,17.6,68.5*,32.9
O=C(Nc1ccc(Cl)c(Cl)c1)N1CCCCCC1,33.5*,-1.1,-0.2,11.2,-26.0,18.5
C#Cc1cccc(Nc2nc(NCc3ccccc3OC)nc3ccsc23)c1,/,/,5.1,/,51.6*,/
CC(C)Oc1ccc(F)cc1-c1cc(C(=O)NCc2ccc(C(F)(F)F)cc2)[nH]n1,/,/,2.4,/,54.0*,/
COc1ccccc1-c1nnc(SCC(=O)c2c(N)n(C3CC3)c(=O)[nH]c2=O)n1C,-10.9,/,0.0,2.2,5.2,-8.8
CCn1c(Cc2c(C)[nH]c3ccccc23)n[nH]c1=S,9.6,-2.0,0.1,2.8,-0.5,-20.0
COc1cc(/C=C/CN2CCC(C(=O)NC(c3ccc(F)cc3)c3ccc4ccccc4n3)CC2)ccc1OC(C)=O (configuration not stated),/,/,48.9*,/,22.5,/
CCCCCC/C(C)=C1/SC(=S)NC1=O,-5.6,-6.7,3.5,45.0*,14.7,13.6
OCCCc1nc2n(n1)C(c1cccs1)C=C(c1ccccc1)N2 (configuration not stated),33.2*,5.0,/,26.0,/,23.1
O=c1[nH]cnc2scc(-c3ccc(-c4ccccc4)cc3)c12,-1.2,-7.9,10.0,27.8,49.7*,-2.3
Cc1cc(C)n2nc(C(=O)OC(C)C(=O)c3ccccc3)nc2n1 (configuration not stated),0.6,/,1.0,3.3,0.9,-8.9
CC(=O)Nc1ccc(Sc2ccc([N+](=O)[O-])o2)cc1,/,/,2.2,/,-3.9,/
COc1ccc2[nH]c(=O)c(CN(Cc3cccs3)S(=O)(=O)c3c(C)ccc4nsnc34)cc2c1,-16.0,-6.7,29.9,17.4,54.6*,-18.2
Cc1nn(CCO)c(C)c1Oc1ccccc1O,-15.4,-7.4,2.9,1.0,-13.8,-3.1

# Assay outcomes from PubChem BioAssay.
